Shown are actives, neighbours in structure and some others; about 2.3% of the full set was active somewhere.
Env fusion inh: inhibitors of HIV-1 Env-driven cell-cell fusion, primary screen, HeLa-JRFL effector, CEM21 target cells, luciferase; inhibition, % at 12.3 µM; actives 1.1% (n = 360,000);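 active = mean replicate inhibition score of at least 50 and every replicate individually at or above 50; inconclusive = only one of the two criteria met; inactive = mean below 50 and not all replicates reaching 50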;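 note: 0% = plate neutral controls and 100% = maraviroc near 300 nM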
Rtt109 Vps75: inhibitors of C. albicans Rtt109/Vps75 HAT, primary screen, biochemical, ThioGlo CoA-SH fluorescence, plate reader. Histone acetyltransferase RTT109 (Candida albicans (strain SC5314 / ATCC MYA-2876)), …. purified Rtt109/Vps75, 4 h. inhibition, % at 34.9 µM. actives 0.16% (n = 330,000). AID 540336, 2011;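 active = inhibition of at least 50% in every replicate; inconclusive = best replicate reaches 50% inhibition but some replicates fall short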
Target sequence (Q5AAJ8 whole entry, looked up): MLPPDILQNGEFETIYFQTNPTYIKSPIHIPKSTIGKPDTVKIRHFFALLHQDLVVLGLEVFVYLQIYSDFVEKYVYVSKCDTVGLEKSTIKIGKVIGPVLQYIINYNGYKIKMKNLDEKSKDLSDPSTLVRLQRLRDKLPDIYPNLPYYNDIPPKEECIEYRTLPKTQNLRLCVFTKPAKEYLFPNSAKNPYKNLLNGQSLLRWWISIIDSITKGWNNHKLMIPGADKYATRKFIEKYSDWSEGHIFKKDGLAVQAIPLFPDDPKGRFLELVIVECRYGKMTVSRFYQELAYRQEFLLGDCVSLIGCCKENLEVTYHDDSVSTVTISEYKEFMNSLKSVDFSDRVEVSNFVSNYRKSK
Arrestin-AP2 inh: inhibitors of beta-arrestin/AP2 binding, primary screen, biochemical, GPCR trafficking, flow cytometry; beta-arrestin 1 C-terminal peptide binding to AP2 beta2-adaptin appendage (human); FITC-arrestin peptide / GST-AP2 beads; AP2 beta2 appendage carries R879A mutation; inhibition, % at 10 µM; actives 0.31% (n = 340,000);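 active = inhibition above a set limit, near 3 SD of compounds lacking own fluorescence, cut at about 54% in these data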;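 note: plate controls were DMSO wells for no effect and 5 µM unlabelled arrestin peptide for full effect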
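Measured by: flow cytometry, FL1 (488/535 nm); Material: AP2 appendage R879A on GSH beads; Evaluation: percent response; Timing: pre-incubation 12 min, peptide binding 1 h, room temperature; Also added: 50 nM FITC-arrestin peptide; Medium: PBS with 0.05% Tween 20 and 0.1% BSA.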
Glyco luc inh: increase of ERlucT glycosylation luciferase signal, primary screen, N-linked glycosylation inhibitor project, D54 ERlucT cells, luminescence, set 2. reporter increase, % at 12.5 µM. actives 0.23% (n = 360,000). AID 588692, 2011. D54 ERlucT glycosylation luciferase reporter, 24 h; percent of 100 nM tunicamycin response;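 active = mean luciferase reporter signal, scaled so untreated is 0 and the glycosylation-blocking control 100, at or above a set limit in every replicate; inconclusive = mean reaches the limit but not every replicate does; inactive = mean below the limit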;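 note: luciferase carries N-glycosylation sites so blocking glycosylation raises the light; 0% = median of neutral control wells and 100% = median of 100 nM tunicamycin wells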
PAX8 inh HTS: inhibitors of PAX8-driven TPO luciferase reporter, primary screen, RMG-I cells, single concentration | SteadyGlo, 24 h | inhibition, % at 12.6 µM | actives 1.2% (n = 360,000) | AID 652154, 2013;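 active = mean replicate inhibition at least 60% with every replicate also reaching 60%; inconclusive = only one of the two criteria is met; inactive = mean below 60% and not all replicates reaching 60%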;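 note: luciferase light reporting Pax8 driven TPO promoter activity; plate controls were median of neutral control wells for no effect and mitoxantrone controls for full effect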
PfHsp90 set2: growth inhibition of PfHsp90-expressing yeast, primary screen, antimalarial PfHsp90 inhibitor project, S. cerevisiae, BacTiter-Glo luminescence, single point, set 2. BacTiter-Glo ATP, 48 h; yeast lacking PDR1 and PDR3 efflux regulators. inhibition, % at 9.4 µM. actives 0.32% (n = 310,000);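 active = every replicate shows inhibition above about 80%, whatever the replicate mean, limit read from the data; inconclusive = mean inhibition reaches the set limit but some replicate falls short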;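 note: 0% = DMSO neutral controls and 100% = 20 µM radicicol positive controls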
* hit, by the source's call; ? = inconclusive; · = no result given; ! = not active in a repeat; [ ] = dose if it differs, or a comment.

SMILES	Env fusion inh	Rtt109 Vps75	Arrestin-AP2 inh	Glyco luc inh	PAX8 inh HTS	PfHsp90 set2
Cc1ccccc1S(=O)(=O)N[C@@H]1CC[C@@H](CCNS(=O)(=O)c2cccc(F)c2)O[C@@H]1CO	-2[16.7 µM]	·	·	·	9	·
COc1ccc(NC(=O)Nc2ccc3c(c2)C(=O)N([C@H](C)CO)C[C@H](C)[C@H](CN(C)S(=O)(=O)c2ccccc2)OCCCC[C@@H](C)O3)cc1	-11[16.7 µM]	·	·	·	-15	·
O=C1NCCc2c1[nH]c1ccc([N+](=O)[O-])cc21	67*	8	13	-8	-1	-18
C=C1CC(COc2ccc3c(C)c(Cl)c(=O)oc3c2)(c2ccccc2)OC1=O (centres undefined)	-51	10	37	-14	100*	-36
CC(C)(C)c1nn(-c2ccccc2)c2[nH]c(=O)c(CNc3ccc4c(c3)OCCO4)cc12	·	1	29	-6	·	121*
C/C=C/c1ccc(OCC(=O)OCC2=C(C(=O)OCC)C(C)NC(=O)N2)c(OC)c1 (centres undefined)	2	-3	8	-2	-11	·
Cc1ccc(S(=O)(=O)Nc2ccc3c(c2)C(=O)N([C@H](C)CO)C[C@H](C)[C@@H](CN(C)C(=O)Cc2ccccc2)OCCCC[C@@H](C)O3)cc1	-6[16.7 µM]	·	·	·	-20	·
C=CS(=O)(=O)c1c2cc(OC)ccc2nc2ccc(OC)cc12	10	-1	25	53*	46	0
Cc1cc(C)c2sc(NNC(=O)c3ccc(S(=O)(=O)N4CCc5ccccc5C4)cc3)nc2c1	-182	-4	21	-12	99*	43
CCC(=O)Nc1ccc(C(=O)Cn2ncc(Cl)c(Cl)c2=O)cc1	-43	-13	-15	5	78*	-4
CC(C)(C)[S@@](=O)N1Cc2cc(C(=O)NCCc3ccncc3)nc(-c3cccc(-c4ccc(C#N)cc4)c3)c2[C@H]1CCO	19[16.7 µM]	·	·	·	7	·
O=C1C=CC(O)(c2cc(=O)c3c(O)cc(O)cc3o2)C=C1	-255	14	9	-19	89*	7
COc1nc(=O)n(C2C=CC(=O)O2)cc1F (centres undefined)	-136	·	·	33*	29	·
Cc1ccc(S(=O)(=O)N2CCCCC2)cc1C(=O)NCCC1=CCCCC1	73*	·	23	-2	4	10
Cc1ccc(C2=NC(C)(C)N=C2SCC(=O)Nc2ccc(Cl)cc2)cc1	-36	99*	14	6	-33	134*
CO[C@H](C(=O)N(C)C[C@@H]1OCc2ccccc2-c2c(n(C)c3ccccc23)C(=O)N([C@H](C)CO)C[C@@H]1C)c1ccccc1	78*	·	·	1	0	·
C[C@@H]1CN([C@@H](C)CO)C(=O)c2cc(NC(=O)Nc3ccccc3)ccc2O[C@@H](C)CCCCO[C@@H]1CN(C)Cc1ccc(C(F)(F)F)cc1	-11[16.7 µM]	·	·	·	74*	·
COc1ccc(S(=O)(=O)Nc2ccc3c(c2)C(=O)N([C@@H](C)CO)C[C@@H](C)[C@@H](CN(C)C(=O)CCC(F)(F)F)OCCCC[C@@H](C)O3)cc1	24[16.7 µM]	·	·	·	8	·
Cn1c(=O)oc2cc(S(=O)(=O)N3CCCC3)ccc21	62*	-2	10	0	-72	9
CC(C)NC(=O)N(C)C[C@H]1OCCCC[C@H](C)Oc2ccc(NC(=O)Cc3ccccc3)cc2C(=O)N([C@H](C)CO)C[C@@H]1C	-20[16.7 µM]	·	·	·	10	·
N#C/C(=C\c1ccncc1)c1nc2ccccc2[nH]1	-4	-10	-14	6	-5	-11
O=C(C#Cc1ccccc1)c1cccc([N+](=O)[O-])c1	·	-3	2	23	·	152*
C[C@H]1CCCCO[C@H](CN(C)C(=O)Nc2ccc(C(F)(F)F)cc2)[C@@H](C)CN([C@@H](C)CO)C(=O)c2cc(NC(=O)Nc3ccc(F)cc3)ccc2O1	77*[16.7 µM]	·	·	·	84*	·
O=C(Nc1cccc(F)c1)N1CCCCN2[C@@H](CO)[C@H](c3ccc(C#Cc4ccccc4)cc3)[C@@H]2C1	·	·	·	·	94*	·
CN1c2ccc(Br)cc2[C@@H]2[C@@H](CCN2C(=O)Nc2ccc(F)cc2)[C@H]1CO	·	·	·	·	-8	·
SMILES	Env fusion inh	Rtt109 Vps75	Arrestin-AP2 inh	Glyco luc inh	PAX8 inh HTS	PfHsp90 set2
COc1ccccc1-c1cc(NC=O)c2ncc(-c3cccc(C(=O)N(C)C)c3)n2c1	37	·	·	41*	?	·
C[C@@H]1CN([C@@H](C)CO)C(=O)c2cc(NC(=O)C3CCCCC3)ccc2O[C@@H]1CN(C)C(=O)Nc1ccc(F)cc1	-5[16.7 µM]	·	·	·	15	·
CCNC(=O)Nc1ccc2c(c1)C(=O)N(C)[C@@H]1CC[C@@H](CC(=O)NCC3CCCCC3)O[C@@H]1CO2	57*[16.7 µM]	·	·	·	4	·
COc1cc(CNCc2ccncc2)cc(Br)c1OCc1ccccc1F	67*	4	4	-5	·	29
COc1ccc(NC(=O)Nc2ccc3c(c2)C(=O)N([C@@H](C)CO)C[C@@H](C)[C@H](CN(C)Cc2ccc(C(F)(F)F)cc2)OCCCC[C@@H](C)O3)cc1	?	·	·	·	64*	·
C[C@H]1CCCCO[C@H](CN(C)Cc2ccccc2)[C@@H](C)CN([C@@H](C)CO)C(=O)c2cc(NC(=O)Nc3ccc(C(F)(F)F)cc3)ccc2O1	32[16.7 µM]	·	·	·	120*	·
Cc1ccc(S(=O)(=O)N(C)C[C@H]2Oc3c(NC(=O)C4CC4)cccc3C(=O)N([C@H](C)CO)C[C@H]2C)cc1	·	·	·	·	6	·
Cc1ccc(S(=O)(=O)N(C)C[C@H]2OCCCC[C@@H](C)Oc3ccc(NS(=O)(=O)c4ccc(F)cc4)cc3C(=O)N([C@H](C)CO)C[C@H]2C)cc1	-14[16.7 µM]	·	·	·	60	·
O=S(=O)(N[C@@H]1CC[C@H](CCn2cc(-c3ccccc3F)nn2)O[C@H]1CO)c1ccc(Cl)cc1	-10[16.7 µM]	·	·	·	29	·
Cc1ccc(C(=O)c2cc([N+](=O)[O-])ccc2N2CCCCC2)c(C)c1	-41	10	9	-5	89*	-87
C[C@@H]1CCCCO[C@H](CN(C)C(=O)Nc2ccc(C(F)(F)F)cc2)[C@@H](C)CN([C@H](C)CO)C(=O)c2cc(NS(=O)(=O)c3ccc(F)cc3)ccc2O1	-38[16.7 µM]	·	·	·	-4	·
Cc1ccc(NC(=O)CSc2nsc(SCC(=O)Nc3ccc(C)cc3C)c2C#N)c(C)c1	5	-7	-4	30*	-6	-2
CC(C)(C)OC(=O)NCCCC[C@H](NC(=O)c1[nH]cnc1C(=O)N[C@@H](Cc1ccccc1)C(=O)OC(C)(C)C)C(=O)OC(C)(C)C	47	-3	-6	-6	104*	13
CN(C)Cc1cn(CC[C@@H]2CC[C@@H](NC(=O)Nc3ccc4c(c3)OCO4)[C@H](CO)O2)nn1	-9[16.7 µM]	·	·	·	-6	·

Screening data deposited in PubChem BioAssay by several laboratories.
